According to ChEMBL document CHEMBL1681721, “Synthesis, in vitro antimalarial and cytotoxicity of artemisinin-aminoquinoline hybrids” (Bioorg Med Chem Lett, 2011):

Key:
Plasmodium falciparum [1] = experiment: Antiplasmodial activity against chloroquine-resistant Plasmodium falciparum Dd2 by lactate dehydrogenase assay; format: functional, organism-based
In short: (§1)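 IC50s measured in vitro against P. falciparum D10 (chloroquine-sensitive) and Dd2 (chloroquine-resistant). Compounds insoluble in the test medium were added as suspensions in DMSO. Chloroquine served as the reference antimalarial. Values are averages over n data sets.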

CHO = experiment: Cytotoxicity against CHO cells by MTT assay; format: cell-based, Cricetulus griseus
In short: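 MTT viability assay on Chinese hamster ovary (CHO) cells, with emetine as the reference drug. IC50 is the average of n data sets.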

[2] = Selectivity index, ratio of IC50 for CHO cells to IC50 for chloroquine-sensitive Plasmodium falciparum D10; format: toxicity, cell-based; conditions: hamster; for Selectivity Index: cho; for selectivity ratio: CHO cells, read-out: Selectivity Index
In short: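 Calculated as IC50 (CHO, MTT assay) / IC50 (P. falciparum D10), using IC50s measured in this work.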

Plasmodium falciparum [3] = experiment: Resistance index, ratio of IC50 for chloroquine-resistant Plasmodium falciparum Dd2 to IC50 for chloroquine-sensitive Plasmodium falciparum D10; format: functional
In short: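 Calculated as IC50 (Dd2) / IC50 (D10), using IC50s from the parallel in vitro assays on both P. falciparum strains.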

Plasmodium falciparum [4] = experiment: Antiplasmodial activity against chloroquine-sensitive Plasmodium falciparum D10 by lactate dehydrogenase assay; format: functional, organism-based; in short: as §1
Plasmodium falciparum [5] = experiment: Ratio of chloroquine IC50 to compound IC50 for chloroquine-resistant Plasmodium falciparum Dd2; format: functional

Row | SMILES | IC50 (Plasmodium falciparum [1]) [nM] | IC50 (CHO; cho) [nM] | Selectivity Index [2] | Ratio IC50 (Plasmodium falciparum [3]) | IC50 (Plasmodium falciparum [4]) [nM] | IC50 (CHO; Cricetulus griseus, CHO) [nM] | selectivity ratio [2] | Ratio IC50 (Plasmodium falciparum [5]) | IC50 (Plasmodium falciparum [4]; Plasmodium falciparum, D10) [nM] | IC50 (Plasmodium falciparum [1]; Plasmodium falciparum, Dd2) [nM]
1 | C[C@H]1[C@@H](OCCNCCNc2ccnc3cc(Cl)ccc23)O[C@@H]2O[C@@]3(C)CC[C@H]4[C@H](C)CC[C@@H]1[C@@]24OO3 | 153 | 33000 | 391 | 2 | 84.6 |  |  |  |  | 
2 | C[C@H]1[C@@H](OCCNCCNc2ccnc3cc(Cl)ccc23)O[C@@H]2O[C@@]3(C)CC[C@H]4[C@H](C)CC[C@@H]1[C@@]24OO3.O=C(O)C(=O)O | 25.7 | 1640 | 77 | 1 | 21.5 |  |  |  |  | 
3 | C[C@H]1[C@@H](OCCN2CCN(CCNc3ccnc4cc(Cl)ccc34)CC2)O[C@@H]2O[C@@]3(C)CC[C@H]4[C@H](C)CC[C@@H]1[C@@]24OO3 | 276 |  |  | 1 | 201 |  |  |  |  | 
4 | C[C@H]1[C@@H](OCCN2CCN(CCNc3ccnc4cc(Cl)ccc34)CC2)O[C@@H]2O[C@@]3(C)CC[C@H]4[C@H](C)CC[C@@H]1[C@@]24OO3.O=C(O)C(=O)O | 29.2 |  |  | 1 | 29 | 2320 | 80 |  |  | 
5 | CC[C@H]1CN2CCc3cc(OC)c(OC)cc3[C@@H]2C[C@@H]1C[C@H]1NCCc2cc(OC)c(OC)cc21 [EMETINE] |  |  |  |  |  | 190 |  |  |  | 
6 | CC(CNc1ccnc2cc(Cl)ccc12)NCCO[C@H]1O[C@@H]2O[C@@]3(C)CC[C@H]4[C@H](C)CC[C@@H]([C@H]1C)[C@@]24OO3 (stereo not given in full) | 17.1 | 3390 |  | 1 | 12.2 |  | 279 | 9 |  | 
7 | C[C@H]1[C@@H](OCCNc2ccc(Nc3ccnc4cc(Cl)ccc34)cc2)O[C@@H]2O[C@@]3(C)CC[C@H]4[C@H](C)CC[C@@H]1[C@@]24OO3 | 69.2 |  |  | 2 | 30.4 |  |  |  |  | 
8 | C[C@H]1[C@@H](OCCNCCCNc2ccnc3cc(Cl)ccc23)O[C@@H]2O[C@@]3(C)CC[C@H]4[C@H](C)CC[C@@H]1[C@@]24OO3 | 183 | 37300 | 317 | 2 | 118 |  |  |  |  | 
9 | C[C@H]1[C@@H](OCCNc2ccc(Nc3ccnc4cc(Cl)ccc34)cc2)O[C@@H]2O[C@@]3(C)CC[C@H]4[C@H](C)CC[C@@H]1[C@@]24OO3.O=C(O)C(=O)O | 30.2 |  |  | 2 |  | 35200 | 2040 |  | 17.2 | 
10 | C[C@H]1[C@@H](OCCN2CCN(c3ccnc4cc(Cl)ccc34)CC2)O[C@@H]2O[C@@]3(C)CC[C@H]4[C@H](C)CC[C@@H]1[C@@]24OO3 |  |  |  | 2 |  | 5920 | 193 |  | 30.7 | 68.5
11 | C[C@H]1[C@@H](O)O[C@@H]2O[C@@]3(C)CC[C@H]4[C@H](C)CC[C@@H]1[C@@]24OO3 [ARTENIMOL] |  |  |  | 0.4 |  |  |  |  |  | 
12 | C[C@H]1[C@@H](OCCNCCCNc2ccnc3cc(Cl)ccc23)O[C@@H]2O[C@@]3(C)CC[C@H]4[C@H](C)CC[C@@H]1[C@@]24OO3.O=C(O)C(=O)O | 19.8 | 170 | 12 | 1 | 14.3 |  |  |  |  | 
13 | CC(CNc1ccnc2cc(Cl)ccc12)NCCO[C@H]1O[C@@H]2O[C@@]3(C)CC[C@H]4[C@H](C)CC[C@@H]([C@H]1C)[C@@]24OO3.O=C(O)C(=O)O (stereo not given in full) |  |  | 184 | 1 |  | 2750 |  | 7 | 14.9 | 20.8
